Measurements taken from BindingDB's records for doi:10.1021/jm000285q (Merck Research Laboratories, 2000).

Target: Insulin receptor (Homo sapiens, UniProt P06213)
Test: Activation of human insulin receptor tyrosine kinase (IRTK)
How it was run: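 CHO cells stably transfected with human insulin receptor, plated 150 000 cells/well for 24 h, serum-starved 2 h, then exposed to compound 20 min at 37 °C. Lysate IR captured on anti-IR antibody wells (16 h, 4 °C), kinase reaction 40 min at 25 °C, radioactivity on phosphocellulose filters. Activity as % of maximal response to 100 nM insulin.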

Insulin receptor, sequence (P06213 28-758 limits assumed): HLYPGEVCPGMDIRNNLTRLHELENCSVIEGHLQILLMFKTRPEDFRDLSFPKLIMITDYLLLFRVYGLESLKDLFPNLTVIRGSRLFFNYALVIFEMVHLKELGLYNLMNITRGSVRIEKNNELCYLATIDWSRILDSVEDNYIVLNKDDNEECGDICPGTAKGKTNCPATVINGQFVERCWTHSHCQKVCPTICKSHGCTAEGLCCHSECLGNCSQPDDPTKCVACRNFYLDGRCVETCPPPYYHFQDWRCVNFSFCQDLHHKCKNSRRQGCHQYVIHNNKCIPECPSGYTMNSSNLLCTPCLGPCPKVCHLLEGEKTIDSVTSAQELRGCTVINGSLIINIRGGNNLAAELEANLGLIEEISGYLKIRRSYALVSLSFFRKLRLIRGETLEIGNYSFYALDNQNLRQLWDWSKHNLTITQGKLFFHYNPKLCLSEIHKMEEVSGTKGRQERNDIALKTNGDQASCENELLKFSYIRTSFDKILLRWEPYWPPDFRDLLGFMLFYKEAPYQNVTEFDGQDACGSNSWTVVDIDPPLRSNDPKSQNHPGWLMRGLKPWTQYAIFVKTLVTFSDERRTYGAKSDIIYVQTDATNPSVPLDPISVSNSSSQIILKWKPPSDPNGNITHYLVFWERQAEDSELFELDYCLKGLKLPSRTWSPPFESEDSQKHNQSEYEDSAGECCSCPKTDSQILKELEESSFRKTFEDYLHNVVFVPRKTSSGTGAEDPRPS
Insulin receptor, sequence (P06213 763-1382 limits assumed): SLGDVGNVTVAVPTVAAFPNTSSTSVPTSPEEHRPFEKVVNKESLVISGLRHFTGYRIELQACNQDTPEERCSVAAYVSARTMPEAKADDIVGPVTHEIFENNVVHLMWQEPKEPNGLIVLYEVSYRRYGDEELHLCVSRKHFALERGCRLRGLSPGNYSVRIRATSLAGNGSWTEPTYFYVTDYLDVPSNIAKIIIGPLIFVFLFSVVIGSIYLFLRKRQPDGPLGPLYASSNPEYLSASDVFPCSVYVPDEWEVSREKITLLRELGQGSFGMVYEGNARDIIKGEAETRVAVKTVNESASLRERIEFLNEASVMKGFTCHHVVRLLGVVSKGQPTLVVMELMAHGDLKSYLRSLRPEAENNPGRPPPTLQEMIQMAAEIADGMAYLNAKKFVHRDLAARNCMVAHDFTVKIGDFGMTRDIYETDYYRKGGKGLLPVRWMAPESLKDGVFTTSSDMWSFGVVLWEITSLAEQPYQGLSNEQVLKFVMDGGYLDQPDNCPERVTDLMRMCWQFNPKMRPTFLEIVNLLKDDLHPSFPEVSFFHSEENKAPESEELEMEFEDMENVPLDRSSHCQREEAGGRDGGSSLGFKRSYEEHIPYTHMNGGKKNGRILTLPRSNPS

| SMILES | EC50 [nM] |
| --- | --- |
| Cn1cc(C2C(=O)C(=O)C(c3ccccc3)C(=O)C2=O)c2ccccc21 (configuration not stated) [2,5-Dihydroxy-3-(1-methyl-1H-indol-3-yl)-6-phenyl-[1,4]benzoquinone] | 300 |
| O=C1C(=O)C(c2c[nH]c3ccccc23)C(=O)C(=O)C1c1ccccc1 (configuration not stated) [2,5-Dihydroxy-3-(1H-indol-3-yl)-6-phenyl-[1,4]benzoquinone] | 300 |
